Measurements gathered from unrelated publications.
Organism: Pseudomonas aeruginosa
Effect on: microbial growth

With `CN(C)c1cc(NC(=O)CNC(C)(C)C)c(O)c2c1C[C@H]1C[C@H]3[C@H](N(C)C)C(O)=C(C(N)=O)C(=O)[C@@]3(O)C(O)=C1C2=O` the MIC was 8 µg/mL (broth dilution; ATCC27853).
The MIC of `CC(C)Oc1c(N)ccc(C(=O)Nc2ccc(C(=O)N[C@@H](CC(N)=O)C(=O)Nc3ccc(C(=O)Nc4ccc(C(=O)Nc5ccc(C(=O)O)cc5)c(O)c4OC(C)C)cc3)cc2)c1O` is reported as 32 µg/mL (PA14).
The MIC of `CCCCCCC/C=C/C(=O)N1C(=O)/C(=C(/C)O)C(=O)C1Cc1ccc(O)cc1` (stereo not shown) is reported as greater than 200 µg/mL (PA01).
For `C/C(=C\c1ccc(C#N)cc1)C(=O)Nc1ccc(C(=O)N[C@@H](CC(N)=O)C(=O)Nc2ccc(C(=O)Nc3ccc(C(=O)Nc4ccc(C(=O)O)cc4)c(O)c3OC(C)C)cc2)cc1`, the MIC was 1 µg/mL (PA14).
`Brc1ccc(NCc2ccc(Oc3ccccn3)cc2)cc1` gave an MIC of greater than 25 µg/mL.
With `O=C(O)c1cn(C2CC2)c2cc(N3CCNCC3)c(F)cc2c1=O` the MIC was greater than 5 µg/mL (broth dilution; ATCC10145; 18 h).
`C/C(=C\c1ccc(O)cc1)C(=O)Nc1ccc(C(=O)N[C@@H](CC(N)=O)C(=O)Nc2ccc(C(=O)Nc3ccc(C(=O)Nc4ccc(C(=O)O)cc4)c(O)c3OC(C)C)cc2)cc1` gave an MIC of 1 µg/mL (PA14).
`C/C(O)=C1\C(=O)C(CC(C)C)N(C(=O)C=Cc2ccccc2)C1=O` (stereo not shown) gave an MIC of greater than 200 µg/mL (PA01).
`O=C1NN=C(N=Cc2ccc(O)c(O)c2)C1=NNn1c(-c2ccccc2)nc2ccccc2c1=O` has an MIC of 53.5 µM (broth dilution; 24 h).
`CN(C)[C@@H]1C(O)=C(C(N)=O)C(=O)[C@@]2(O)C(O)=C3C(=O)c4c(O)cncc4C[C@H]3C[C@@H]12.Cl.Cl` gave an MIC of 8 µg/mL (broth dilution; ATCC27853).
With `Cc1c(CN(C)C(=O)/C=C/c2cnc3c(c2)CC(NC(=O)OC(C)(C)C)C(=O)N3)oc2ccccc12` (stereo not shown) the MIC was greater than 32 µg/mL (broth dilution; PA01).
For `Cc1cccc(NCc2ccc(Oc3ccccn3)cc2)c1`, the MIC was greater than 25 µg/mL.
For `O=c1cc(-c2ccc(O)c(O)c2)oc2cc(O)cc(O)c12`, the MIC was 256 µg/mL (broth dilution; PAO1).
With `CCCC(=O)Oc1c(C)c(O)c(C(=O)/C=C/c2ccccc2)c(OC)c1C` the MIC was 5000 µg/mL (broth dilution; ATCC27853).
With `C[C@H]1COc2c(N3CCN(C)CC3)c(F)cc3c(=O)c(C(=O)O)cn1c23` the MIC was 138 µM (broth dilution; CMCC10104).
For `COc1cc(Cc2cnc(N)nc2N)cc(OC)c1OC`, the MIC was 8 µg/mL (broth dilution; 24 h).
`CC1(C)S[C@@H]2[C@H](NC(=O)[C@H](N)c3ccccc3)C(=O)N2[C@H]1C(=O)O` gave an MIC of greater than 200 µg/mL.
`CC(C)Oc1c(NC(=O)c2ccc(NC(=O)[C@H](CC(N)=O)NC(=O)c3ccc(NC(=O)C(C)Oc4ccc(C#N)cc4)cc3)cc2)ccc(C(=O)Nc2ccc(C(=O)O)cc2)c1O` (stereo partly shown) gave an MIC of greater than 64 µg/mL (PA14).
With `O=C(Cc1ccc(O)c(O)c1)NCCCCCCCC[P+](c1ccccc1)(c1ccccc1)c1ccccc1.[Br-]` the MIC was greater than 32 µg/mL (broth dilution; ATCC27853; 18 h).
The MIC of `CC(C)Oc1c(NC(=O)c2ccc(NC(=O)[C@H](CC(N)=O)NC(=O)c3ccc(NC(=O)c4ccc([N+](=O)[O-])c(OC(C)C)c4O)cc3)cc2)ccc(C(=O)Nc2ccc(C(=O)O)cc2)c1O` is reported as greater than 64 µg/mL (PA14).
With `CCCCCCC#Cc1cncc(-c2nnc(SCc3ccc(Cl)c(F)c3)n2C)c1` the MIC was no less than 20 µg/mL.
`CN(C)[C@@H]1C(O)=C(C(N)=O)C(=O)[C@@]2(O)C(O)=C3C(=O)c4c(cnc(-c5ccccc5)c4O)C[C@H]3C[C@@H]12.Cl.Cl` gave an MIC of greater than 32 µg/mL (broth dilution; ATCC27853).
For `Cc1ccc2nc(-c3ccc([N+](=O)[O-])cc3)n(Cc3ccccc3Cl)c2c1`, the MIC was 256 µg/mL (broth dilution; ATCC27853).
The MIC of `CC1NC(=O)C(C(=O)NC(C(=O)NC2C(=O)N3C2SC(C)(C)C3C(=O)O)c2ccccc2)=C1O` (stereo not shown) is reported as 50 µg/mL.
The MIC of `CC(C)Oc1c(NC(=O)c2ccc(NC(=O)[C@H](CC(N)=O)NC(=O)c3ccc(NC(=O)c4ccc(C#N)cc4)cc3)cc2)ccc(C(=O)N[C@@H]2CONC2=O)c1O` is reported as greater than 64 µg/mL (PA14).
`COc1c(C)c(OC(=O)c2ccc(C)cc2)c(C)c(O)c1C(=O)/C=C/c1ccccc1` gave an MIC of 5000 µg/mL (broth dilution; ATCC27853).
`C[C@@H](O)[C@H]1C(=O)N2C(C(=O)O)=C(S[C@@H]3CN[C@H](C(=O)N(C)C)C3)[C@H](C)[C@H]12` has an MIC of 1.3 µM.
`C[C@H]1[C@H](NC(=O)/C(=N\OC(C)(C)C(=O)O)c2csc(N)n2)C(=O)N1S(=O)(=O)O` has an MIC of 4 µg/mL (agar dilution; PAO1).
The MIC of `CN(C)[C@@H]1C(O)=C(C(N)=O)C(=O)[C@@]2(O)C(O)=C3C(=O)c4c(O)c(NC(=O)CNC(C)(C)C)nc(Cl)c4C[C@H]3C[C@@H]12.Cl.Cl.Cl` is reported as greater than 32 µg/mL (broth dilution; ATCC27853).
With `Cc1cccc2nc(-c3ccc([N+](=O)[O-])o3)[nH]c12` the MIC was greater than 64 µg/mL (broth dilution; ATCC27853).
With `CCCCCCC/C=C/C(=O)N1C(=O)/C(=C(\O)c2ccc(O)cc2)C(=O)C1CC(C)C` (stereo not shown) the MIC was greater than 200 µg/mL (PA01).
The MIC of `CN(C)[C@@H]1C(O)=C(C(N)=O)C(=O)[C@@]2(O)C(O)=C3C(=O)c4c(cc5ccc(CN6CC(F)(F)C6)cc5c4O)C[C@H]3C[C@@H]12` is reported as 32 µg/mL (broth dilution; ATCC27853).
The MIC of `CN[C@H](CC(C)C)C(=O)N[C@H]1C(=O)N[C@@H](CC(N)=O)C(=O)N[C@H]2C(=O)N[C@H]3C(=O)N[C@H](C(=O)N[C@H](C(=O)O)c4cc(O)cc(O)c4-c4cc3ccc4O)[C@H](O)c3ccc(c(Cl)c3)Oc3cc2cc(c3O[C@@H]2O[C@H](CO)[C@@H](O)[C@H](O)[C@H]2O[C@H]2C[C@](C)(N)[C@H](O)[C@H](C)O2)Oc2ccc(cc2Cl)[C@H]1O` is reported as greater than 32 µg/mL (broth dilution; ATCC27853; 18 h).
With `CC(C)Oc1c(NC(=O)c2ccc(NC(=O)[C@H](CC(N)=O)NC(=O)c3ccc(NC(=O)c4ccc(N)cc4)cc3)cc2)ccc(C(=O)Nc2ccc(C(=O)O)cc2)c1O` the MIC was greater than 64 µg/mL (PA14).
With `Cc1cc(=O)[nH]n1C(=O)c1ccc(-n2c(C)ccc2C)cc1` the MIC was 250 µg/mL (broth dilution; ATCC10145; 18 h).
`CN(C)c1c2c(c(O)c3cc(F)ccc13)C(=O)C1=C(O)[C@]3(O)C(=O)C(C(N)=O)=C(O)[C@@H](N(C)C)[C@@H]3C[C@@H]1C2` has an MIC of greater than 32 µg/mL (broth dilution; ATCC27853).
The MIC of `Cc1ccc2nc(-c3ccc([N+](=O)[O-])cc3)n(Cc3ccccc3)c2c1` is reported as 128 µg/mL (broth dilution; ATCC27853).
